Source: ChEMBL document CHEMBL1154968, “Tellimagrandin I, HCV invasion inhibitor from Rosae Rugosae Flos” (Bioorg Med Chem Lett, 2010)

Legend:
Hepatitis C virus [1] = assay: Antiviral activity against G envelope protein expressing HCV infected in HepG2 cells assessed as inhibition of viral invasion at 1 uM after 24 hrs by SEAP reporter gene assay; format: functional, Hepacivirus hominis; conditions: HepG2, 24 h
How it was run: (§1)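 HepG2 cells seeded at 9.0 × 10⁴ cells/mL in DMEM with 10% FBS were grown 24 h at 37 °C under 5% CO₂. Samples in DMSO were diluted in medium (final DMSO 1.0%) and added 1 h before inoculation. After a further 24 h, supernatant SEAP activity was read by fluorescence.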

Hepatitis C virus [2] = assay: Antiviral activity against E1 and E2 envelope protein expressing HCV infected in HepG2 cells assessed as inhibition of viral invasion at 1 uM after 24 hrs by SEAP reporter gene assay; format: functional, Hepacivirus hominis; conditions: HepG2, 24 h; how it was run: as §1
Hepatitis C virus [3] = assay: Antiviral activity against E1 and E2 envelope protein expressing HCV infected in HepG2 cells assessed as inhibition of viral invasion at 10 uM after 24 hrs by SEAP reporter gene assay; format: functional, Hepacivirus hominis; conditions: HepG2, 24 h; how it was run: as §1
Hepatitis C virus [4] = assay: Antiviral activity against G envelope protein expressing HCV infected in HepG2 cells assessed as inhibition of viral invasion at 10 uM after 24 hrs by SEAP reporter gene assay; format: functional, Hepacivirus hominis; conditions: HepG2, 24 h; how it was run: as §1
Hepatitis C virus [5] = assay: Antiviral activity against E1 and E2 envelope protein expressing HCV infected in HepG2 cells assessed as inhibition of viral invasion at 3 uM after 24 hrs by SEAP reporter gene assay; format: functional, Hepacivirus hominis; conditions: HepG2, 24 h; how it was run: as §1
Hepatitis C virus [6] = assay: Antiviral activity against G envelope protein expressing HCV infected in HepG2 cells assessed as inhibition of viral invasion at 3 uM after 24 hrs by SEAP reporter gene assay; format: functional, Hepacivirus hominis; conditions: HepG2, 24 h; how it was run: as §1
[7] = Growth inhibition of human HepG2 cells at 10 uM; format: cell-based; conditions: read-out: GI

SMILES | inhibition at 1 µM (Hepatitis C virus [1]) | inhibition at 1 µM (Hepatitis C virus [2]) | inhibition at 10 µM (Hepatitis C virus [3]) | inhibition at 10 µM (Hepatitis C virus [4]) | inhibition at 3 µM (Hepatitis C virus [5]) | inhibition at 3 µM (Hepatitis C virus [6]) | inhibition at 10 µM [7]
O=C(OC[C@H]1OC(O)[C@H](OC(=O)c2cc(O)c(O)c(O)c2)[C@@H](OC(=O)c2cc(O)c(O)c(O)c2)[C@@H]1OC(=O)c1cc(O)c(O)c(O)c1)c1cc(O)c(O)c(O)c1 (stereo not given in full) | 16% | 9.1% | 43.7% | 51.2% | 20.8% | 40.7% | –
O=C(O[C@@H]1O[C@@H]2COC(=O)c3cc(O)c(O)c(O)c3-c3c(cc(O)c(O)c3O)C(=O)O[C@H]2[C@H](OC(=O)c2cc(O)c(O)c(O)c2)[C@H]1OC(=O)c1cc(O)c(O)c(O)c1)c1cc(O)c(O)c(O)c1 [EUGENIIN] | 17.2% | 18.4% | 92.8% | 35.7% | 51.3% | 21.2% | –
O=C1OC[C@H]2OC(O)[C@@H]3OC(=O)c4cc(O)c(O)c(O)c4-c4c(cc(O)c(O)c4O)C(=O)O[C@H]3[C@@H]2OC(=O)c2cc(O)c(O)c(O)c2-c2c1cc(O)c(O)c2O (stereo not given in full) [PEDUNCULAGIN] | 9.4% | 14.6% | 81.1% | 30.9% | 58.8% | 14.8% | –
O=C(OC[C@H]1O[C@@H](OC(=O)c2cc(O)c(O)c(O)c2)[C@H](OC(=O)c2cc(O)c(O)c(O)c2)[C@@H](OC(=O)c2cc(O)c(O)c(O)c2)[C@@H]1OC(=O)c1cc(O)c(O)c(O)c1)c1cc(O)c(O)c(O)c1 [PENTAGALLOYL GLUCOSE] | 5% | 4.2% | 72.3% | 40.7% | 28.9% | 22.8% | –
O=C(O[C@H]1[C@@H]2OC(=O)c3cc(O)c(O)c(O)c3-c3c(cc(O)c(O)c3O)C(=O)OC[C@H]2OC(O)[C@@H]1OC(=O)c1cc(O)c(O)c(O)c1)c1cc(O)c(O)c(O)c1 (stereo not given in full) [Tellimagrandin I] | – | – | – | – | – | – | 15.6%
